Assay outcomes as filed in PubChem BioAssay.
In the library only some 2.1% were active in any assay of this set; here they are far more common.
FGF22 binding-1 = FGF22 (human) thermal shift binding; 340,000 tested, 1.5% active; recombinant FGF22 thermal shift, SYPRO orange fluorescence; percent of sucrose octasulfate shift, DMSO zero; activity (Tm shift, normalised), % at 9.99 µM; Q9HCT0; AID 651658;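 active = mean Tm shift, scaled 0 neutral to 100 positive control, at about 1.3% or above, every replicate too, limit read from the data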
Target sequence (Q9HCT0 whole entry, looked up): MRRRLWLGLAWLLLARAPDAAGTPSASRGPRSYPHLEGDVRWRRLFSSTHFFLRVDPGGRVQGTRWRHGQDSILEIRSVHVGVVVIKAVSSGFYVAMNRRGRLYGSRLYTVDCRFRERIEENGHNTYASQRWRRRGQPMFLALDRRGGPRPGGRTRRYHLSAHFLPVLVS
FN deposition inh = fibronectin deposition inhibition; inhibition, % at 12.6 µM; AH1F fibroblasts, Alexa488-fibronectin deposition fluorescence, overnight; AID 743247; 350,000 tested, 0.086% active;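 active = mean inhibition across replicates of 30% or more, regardless of how many single replicates reach that level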
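material = AH1F fibroblast monolayer depositing Alexa488-labelled fibronectin into matrix | amount = 10000 AH1F cells/well | buffer or medium = DMEM plus 2% serum, read in PBS | incubation = 1 h cell adhesion before compound, then overnight fibronectin incubation | detection = fluorescence at 485 nm excitation, 525 nm emission | evaluation = percent inhibition as loss of matrix-bound fibronectin fluorescence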
ARNT TACC3 PPI = disruptors of human ARNT/TACC3 interaction | Q9Y6A5 | AlphaScreen His-ARNT PAS-B/GST-TACC3 binding, luminescence; TACC3 fragment carries E629A point mutation | inhibition, % at 9.99 µM | 390,000 tested, 0.66% active;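 active = mean inhibition of replicates at least 50% and at least half of replicates each reaching 50%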
ERp5 block = blocks human ERp5 reductase activity on insulin | Q15084 | ERp5 insulin aggregation, absorbance 650 nm, 90 min | inhibition, % at 9.99 µM | 350,000 tested, 0.05% active;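 active = mean replicate inhibition above about 25%, with every replicate also reaching it, limit read from the data, passing the limit was not always enough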
AF4-AF9 inh = MLL-AF4/AF9 protein interaction inhibition; P42568; 350,000 tested, 0.47% active; AID 651704; inhibition, % at 10 µM; AlphaScreen, biotin-AF4 peptide binding to FLAG-AF9;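 active = every replicate reaching a set inhibition limit, whatever the replicate mean, cut at about 25% in these data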
PDI inh = PDI (human) enzyme inhibition | P07237 | 350,000 tested, 0.052% active | inhibition, % at 10 µM | PDI insulin aggregation turbidity, A650, 90 min;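 active = mean inhibition across replicates of 30% or more, whatever share of single replicates reach that level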
Target sequence (P07237 whole entry, looked up): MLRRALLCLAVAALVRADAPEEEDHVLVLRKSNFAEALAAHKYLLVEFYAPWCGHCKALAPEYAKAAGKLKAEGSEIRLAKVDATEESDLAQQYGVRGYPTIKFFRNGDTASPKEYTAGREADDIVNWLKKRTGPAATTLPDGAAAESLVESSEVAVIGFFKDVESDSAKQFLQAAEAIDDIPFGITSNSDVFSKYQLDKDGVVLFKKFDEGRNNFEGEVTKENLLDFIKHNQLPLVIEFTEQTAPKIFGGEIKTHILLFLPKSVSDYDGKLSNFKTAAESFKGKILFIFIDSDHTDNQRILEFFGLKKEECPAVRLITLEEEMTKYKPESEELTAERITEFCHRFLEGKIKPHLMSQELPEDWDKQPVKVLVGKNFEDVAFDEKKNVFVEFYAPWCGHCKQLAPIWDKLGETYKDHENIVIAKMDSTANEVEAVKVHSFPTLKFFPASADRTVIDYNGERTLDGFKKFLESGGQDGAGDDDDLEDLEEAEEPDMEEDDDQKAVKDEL
FGF22 binding-2 = FGF22 (human) binding in thermal shift | 1,000 tested, 2% active | recombinant FGF22 thermal shift, SYPRO orange fluorescence | thermal shift activity, °C (ΔTm) at 38 µM | shares compounds with FGF22 binding-1;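 active = fitted rise in melting shift crosses a set limit at or below the top valid dose tested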
FGF22 TSA = FGF22 (human) binding by thermal shift. shares compounds with FGF22 binding-1. Thermal shift assay, SYPRO orange, melting temperature shift. Tm shift (activity), % at 38 µM. 50 tested, under 10 active. AID 743017;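 active = compounds whose fitted dose curve of melting temperature shift rises past a set threshold within the tested doses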
SYPRO no-protein = counter-screen for FGF22 binders: compound-only thermal shift, no protein; AC50, µM (titrated, usually from 38 µM); shares compounds with FGF22 binding-1; AID 743019; compound-only SYPRO orange thermal shift counter-screen; 1,000 tested, 2% active;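 active = rising signal whose fitted curve reaches the 0.54 level within the top valid dose, showing a melting point, actives reach about 13 µM in these data; inactive = the rest, including activity in the opposite direction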; also: value is where the raw curve crosses a fixed level and not half-maximal
Numbers stand for hits; 0 = inactive; ? = inconclusive; - = no result shown.

SMILES	FGF22 binding-1	FN deposition inh	ARNT TACC3 PPI	ERp5 block	AF4-AF9 inh	PDI inh	FGF22 binding-2	SYPRO no-protein	others
O=[N+]([O-])c1ccc(C=NNc2ccccc2)cc1	0	0	0	0	?	0	-	-
COc1ccc(CN(C)C[C@H]2OCCCC[C@H](C)Oc3ccc(NC(=O)Cc4ccccc4)cc3C(=O)N([C@H](C)CO)C[C@H]2C)cc1	0	-	0	-	-	-	-	-
COc1ccccc1-c1ccc2c(c1)O[C@@H](CN(C)C(=O)Nc1cccc(F)c1)[C@H](C)CN([C@@H](C)CO)S2(=O)=O	2.0	-	0	0	0	-	0	11µM
COc1ccccc1NC(=O)N[C@@H]1CC[C@H](CCn2cc(-c3ccccc3OC)nn2)O[C@@H]1CO	1.3	0	0	0	0	-	0	0
COc1ccc2c3c(n(C)c2c1)[C@@H](CO)N(CC1CCOCC1)CC31CN(CC2CCOCC2)C1	0	-	-	0	0	-	-	-
CCOC(=O)c1ccc(S(=O)(=O)Nc2cc(C(=O)O)ccc2Cl)cc1	2.2	0	0	0	0	0	0	0
COc1ccc(S(=O)(=O)N(C)C[C@@H]2Oc3c(NC(=O)c4cc(C)nn4C)cccc3C(=O)N([C@H](C)CO)C[C@H]2C)cc1	1.3	-	-	0	0	-	0	0
CCN(CC)c1ccc2cc(S(=O)(=O)c3ccc(Cl)cc3)c(=O)oc2c1	24	0	-	0	0	0	0	0
Cc1ccn(-c2ccc(NC(=O)c3cccs3)cc2)n1	1.8	0	0	0	0	0	0	0	FGF22 TSA=0
CCCCCCc1cc2cc(S(=O)(=O)c3ccc(Cl)cc3)c(=O)oc2cc1O	0	0	0	0	0	0	-	-
CS(=O)(=O)Nc1ccc2c(c1)[C@@H]1C[C@@H](CC(=O)NCC3CC3)O[C@H](CO)[C@@H]1O2	0	-	0	0	0	-	-	-
Oc1cc(O)cc(-c2cc3ccc(O)cc3o2)c1	2.1	-	0	0	0	-	0	0
Cc1ccccc1/C=N/Nc1ncnc2nc[nH]c12	0	0	0	0	0	0	-	-
O=C(C[C@H]1CC[C@H]2[C@@H](COC[C@@H](O)CN2S(=O)(=O)c2cccc(F)c2)O1)Nc1ccc(-c2ccccc2)cc1	3.3	0	0	0	0	-	0	0
CC1=C(C(=O)O)N2C(=O)C(NC(=O)c3ccccc3Cl)C2SC1 (stereo not given)	0	0	0	0	0	0	-	-
Cc1ccc(S(=O)(=O)N2C[C@H](O)COC[C@H]3O[C@H](CC(=O)NCc4ccc(Cl)c(Cl)c4)CC[C@@H]32)cc1	1.4	0	0	0	0	-	0	0	FGF22 TSA=0
Cc1ccc(S(=O)(=O)NCCSc2nnnn2-c2ccccc2)cc1	35	-	0	0	0	0	0	0
CCN1[C@@H]2c3ccc(-c4ccc(F)cc4)c(=O)n3C[C@H]1[C@H](CO)[C@H]2C(=O)Nc1nccs1	0	0	0	0	0	-	-	-
COc1ccc2c3c(n(C)c2c1)[C@H](CO)N(C)CC31CN(S(=O)(=O)c2cccc(F)c2)C1	0	-	-	0	0	-	-	-
C[C@@H]1CN([C@@H](C)CO)C(=O)c2cccc(NC(=O)c3ccc(-c4nccs4)cc3)c2O[C@@H]1CN(C)C	5.0	0	0	0	0	-	0	0
CO[C@@H](CN(C)S(=O)(=O)c1cccc(Cl)c1)[C@@H](C)CN([C@H](C)CO)S(=O)(=O)c1cccc(Cl)c1	1.6	0	0	0	0	-	0	0
O=C(C[C@H]1CC[C@@H](NC(=O)c2ccccc2)[C@H](CO)O1)NCc1ccc(Oc2ccccc2)cc1	0	0	0	0	0	-	-	-
C[C@H](CO)N1C[C@H](C)[C@H](CN(C)C(=O)Cc2ccccc2)OCCCC[C@H](C)Oc2ccc(NC(=O)Nc3ccc(C(F)(F)F)cc3)cc2C1=O	0	-	0	0	0	-	-	-
CCNC(=O)[C@@H]1[C@@H](CO)[C@@H]2Cn3c(ccc(-c4cccc(C(=O)N(C)C)c4)c3=O)[C@H]1N2	-	-	-	0	0	-	-	-
O=C(COC(=O)CN1C(=O)C2CCCCC2C1=O)Nc1cc(S(=O)(=O)N2CCOCC2)ccc1Cl (stereo not given)	0	0	0	0	0	0	-	-
SMILES	FGF22 binding-1	FN deposition inh	ARNT TACC3 PPI	ERp5 block	AF4-AF9 inh	PDI inh	FGF22 binding-2	SYPRO no-protein	others
COc1cccc(CC2(CO)CCCN(S(=O)(=O)N(C)C)C2)c1 (stereo not given)	0	0	0	0	0	0	-	-
O=S(=O)(c1cccc2cccnc12)N1CCN(Cc2ccccc2)CC1	1.4	0	0	0	0	0	0	0
C[C@@H]1CN([C@H](C)CO)C(=O)c2cccc(NC(=O)Nc3ccc4c(c3)OCO4)c2O[C@@H]1CN(C)C(=O)Nc1ccccc1	0	-	0	-	-	-	-	-
CO[C@@H]1CN(C)C(=O)c2ccc(NC(=O)NC(C)C)cc2OC[C@H](C)N(CCC(F)(F)F)C[C@@H]1C	0	0	0	0	0	-	-	-
COc1ccccc1NC(=O)c1ccccc1NC(=O)c1ccccn1	0	0	-	0	0	0	-	-
C=CCSc1nnc(-c2cc3c(C(F)(F)F)nn(C)c3s2)n1C	-	-	0	-	-	0	-	-
Cc1cc(CN(C)C(=O)CC2C(=O)NCCN2CC(c2ccccc2)c2ccccc2)on1 (stereo not given)	0	0	0	0	0	0	-	-
CCOC(=O)C1(Cc2ccccc2C)CCCN(C(=O)c2ccnn2C)C1 (stereo not given)	-	0	0	0	0	0	-	-
N#C[C@H]1[C@H](c2ccccc2-c2ccccc2F)[C@@H](CO)N1C(=O)C1CCC1	1.4	0	-	0	0	-	0	0
CCOc1ccc(NC(=O)CC2C(=O)N(c3ccc(OC)cc3)C(=S)N2Cc2ccccn2)cc1 (stereo not given)	2.0	0	0	0	0	0	0	0
Cc1ccc(NC(=O)c2ccc(OCc3c(C)noc3C)cc2)c(C)c1	1.6	0	0	0	0	0	-	0
C[C@@H]1CN([C@@H](C)CO)C(=O)c2cccc(NC(=O)c3ccc(-c4nccs4)cc3)c2O[C@H]1CN(C)Cc1ccccc1	0	-	0	0	0	-	-	-
COc1cc(NC(=O)c2cccs2)c(OC)cc1NC(=O)Nc1ccc(F)cc1	1.4	0	0	0	0	0	0	0
N/C(=N\OCC(=O)Nc1ccc(F)c(Cl)c1)c1ccccc1	1.6	0	-	0	0	0	0	0
